STEP inh = STEP phosphatase inhibitors, primary screen, biochemical, fluorescence intensity, uHTS | recombinant STEP, OMFP fluorogenic substrate | hit rate 0.25% among 360,000 | inhibition, % at 20 µM | Tyrosine-protein phosphatase non-receptor type 5 (Homo sapiens), P54829;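 active = inhibition at 20 µM, scaled per plate between control wells, above about 37%, limit read from the data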;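 note: 0% = DMSO with enzyme and substrate and 100% = substrate only without enzyme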
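Assay system: isolated STEP enzyme / Timing: 20 min at room temperature, dark / Doses: 20 µM, 1% DMSO / Technique: fluorescence intensity, excitation 480 nm, emission 540 nm / Reagent: fluorogenic phosphatase substrate OMFP at 25 µM final / Measure: percent inhibition scaled to no-enzyme and uninhibited-enzyme controls, plate-pattern corrected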
LMPTP block = LMPTP phosphatase inhibitors, primary screen, biochemical, fluorescence intensity, uHTS. inhibition, % at 20 µM. recombinant LMPTP-A, OMFP fluorogenic substrate. hit rate 0.22% among 360,000. Low molecular weight phosphotyrosine protein phosphatase (Homo sapiens), P24666;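 active = compounds that cut the enzyme signal by at least half of the control window in the single-dose screen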;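 note: plate controls were DMSO wells with enzyme plus substrate for no effect and substrate without enzyme for full effect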
Target sequence (P24666 whole entry, looked up): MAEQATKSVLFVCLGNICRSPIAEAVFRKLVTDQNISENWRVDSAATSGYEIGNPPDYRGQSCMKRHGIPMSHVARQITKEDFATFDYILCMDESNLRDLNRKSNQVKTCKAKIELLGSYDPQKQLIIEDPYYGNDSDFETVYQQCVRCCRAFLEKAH
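test system = LMPTP-A | amount = 0.625 nM LMPTP-A final | reagent = fluorogenic phosphatase substrate OMFP at 400 µM final | incubation = 50 min at room temperature | benchmarks = no-enzyme low control, uninhibited high control | medium = Bis-Tris pH 6.0, DTT, detergent | signal = fluorescence intensity of OMFP turnover product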
DNMT1 inh = human DNMT1 methyltransferase inhibitors, primary screen, biochemical, molecular beacon, fluorescence, HinP1I cleavage, uHTS; DNA (cytosine-5)-methyltransferase 1 (Homo sapiens), P26358; inhibition (reported as % activation of signal), % at 10 µM; hit rate 0.83% among 360,000; in the data active = inhibition above about 50%
Scp1 inh = Scp-1 phosphatase inhibitors, primary screen, biochemical, colorimetric, uHTS; Carboxy-terminal domain RNA polymerase II polypeptide A small phosphatase 1 (Homo …; Recombinant Scp1, phosphopeptide, malachite green phosphate absorbance; inhibition, % at 20 µM; hit rate 0.88% among 340,000;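 active = inhibition above about 50% at 20 µM, limit read from the data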;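 note: plate controls were DMSO wells with enzyme for no effect and wells lacking enzyme for full effect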
Target sequence (Q9GZU7 76-261 limits assumed): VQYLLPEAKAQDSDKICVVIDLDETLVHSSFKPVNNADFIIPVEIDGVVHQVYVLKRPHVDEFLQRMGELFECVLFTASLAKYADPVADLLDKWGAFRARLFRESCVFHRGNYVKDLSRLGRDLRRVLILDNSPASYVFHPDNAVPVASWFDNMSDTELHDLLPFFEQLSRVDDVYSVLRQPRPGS
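Test system – truncated SCP-1 phosphatase (76-261aa) · Reagent – Phosphorylated 17-residue peptide substrate · Incubation – 45 min room-temperature reaction, 5 min colour, 30 min stabiliser · Detection – colorimetric phosphate reagent with accelerator and stabiliser, absorbance at 630 nm · Measure – % inhibition at 20 µM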
SUMO1-SIM PPI = modulators of SUMO1 protein-protein interactions, primary screen, biochemical, uHTS; SUMO1 binding to a labelled peptide, TR-FRET, 1 h; inhibition, % at 20 µM; hit rate 0.33% among 360,000; in the data active = inhibition above about 37%
Target sequence (P63165 whole entry, looked up): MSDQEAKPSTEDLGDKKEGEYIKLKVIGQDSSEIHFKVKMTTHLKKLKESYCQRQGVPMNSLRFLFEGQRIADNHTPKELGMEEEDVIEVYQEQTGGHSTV
The depositor's hits bear a star; nt = no result shown. Rows were chosen to be rich in hits. Some 1.7% of all compounds tested hit in one or more screens of this group.

SMILES | STEP inh | LMPTP block | DNMT1 inh | Scp1 inh | SUMO1-SIM PPI
CSc1nc(SCC(=O)O)c2sc3nc(-c4ccccc4)c4c(c3c2n1)CCC4 | 97* | 95* | 97* | 60* | 101*
O=C(OCc1ccccc1)N1CCC2CC1c1ccc(-c3cccc(F)c3)cc12 (stereo unspecified) | 2 | 3 | -5 | nt | 3
Cc1ccc(-c2nc(N)s[n+]2-c2ccccc2)cc1 | 0 | 1 | 1 | 88* | 3
N#C/C(=C/c1cccn1-c1cccc(C(=O)O)c1)c1ccc(Cl)cc1 | 6 | 8 | 80* | 33 | -6
COc1cccc(C(=O)Nc2ccc(S(=O)(=O)NCc3ccco3)cc2)c1 | -4 | 0 | 8 | -4 | -2
Cc1cccc(-n2nc3c(c2NC(=O)c2ccco2)CSC3)c1C | 2 | 4 | 87* | 50 | 6
Nc1nn(-c2cccc(F)n2)cc1-c1ccccc1 | -1 | 1 | 2 | -3 | 47*
CCC(CO)Oc1cc(NC(=O)c2ccccc2C)c2ncn(C(C)C)c2c1 (stereo unspecified) | -3 | -2 | -46 | -6 | 50*
Nc1ccc(Cc2ccc(N)c(O)c2)cc1O | 0 | 50* | -27 | -9 | -5
COc1ccc2c(COC(=O)CC3Sc4ccccc4NC3=O)cc(=O)oc2c1 (stereo unspecified) | -1 | 3 | -1 | 3 | -1
Oc1ccc(-c2csc(Nc3cccc4ccccc34)n2)cc1O | 3 | 62* | 18 | 11 | 17
CCCCn1c(N)c(N(CCOC)C(=O)c2ccc(F)c(S(=O)(=O)N3CCOCC3)c2)c(=O)[nH]c1=O | -2 | -1 | -1 | -1 | 0
Cc1ccc(C(C)NC(=O)C2CCCC2)cc1C (stereo unspecified) | 2 | -2 | -4 | -1 | 2
CC1CCc2c(sc(NC(=O)CSc3nnc(-c4ccccc4)o3)c2C#N)C1 (stereo unspecified) | 2 | 65* | 18 | 1 | 0
CCn1cc(C(=O)NCc2ccc(OC)cc2)c(=O)c2ccc(C)nc21 | 0 | -2 | 0 | -5 | -1
CCc1ccccc1NC(=O)C1CCCN1S(=O)(=O)c1ccc2c(c1)n(C)c(=O)c(=O)n2C (stereo unspecified) | -1 | -2 | 1 | -7 | 6
Cc1nc2ccc(C(=O)N/N=C/c3cc([N+](=O)[O-])ccc3O)cc2[nH]1 | 49* | 17 | 2 | 38 | -8
CC1CN(c2nc(Nc3ccccc3F)nc(N)c2[N+](=O)[O-])CC(C)O1 (stereo unspecified) | -2 | 1 | -2 | -6 | 4
Cc1cc(C)cc(NC(=O)CN2C(=O)COc3ccc(S(=O)(=O)N4CCCC4)cc32)c1 | 0 | -1 | -1 | -5 | 5
Cc1nnc2ccc(-c3ccc(NS(=O)(=O)c4ccc(Cl)s4)cc3)nn12 | 2 | 0 | -8 | -5 | -11
CC(OC(=O)c1ccccn1)C(=O)Nc1ccc2c(c1)OCCO2 (stereo unspecified) | 1 | -1 | 2 | -1 | 4
COc1ccc(OC(F)(F)F)cc1CC1(C)C(=O)Nc2ccc(-c3ccsc3)cc21 (stereo unspecified) | 0 | 4 | -22 | nt | 8
O=C(N/N=C/c1ccc2c(c1)OCO2)c1sc2cccc(Cl)c2c1Cl | 0 | 1 | 35 | -7 | -3
CCCN(CCC)C1=CC(=[N+]2CCCC2)CC(C)(C)C1 | -1 | -2 | 17 | 77* | 0
O=C(/C=C/c1ccc(Br)o1)NC(c1ccccc1)c1ccccc1 | -3 | 3 | 4 | 1 | -5
SMILES | STEP inh | LMPTP block | DNMT1 inh | Scp1 inh | SUMO1-SIM PPI
COc1cc(/C=C2\SC(=S)N(c3cccnc3)C2=O)ccc1O | 23 | 13 | 57* | 13 | 109*
N#CCCN(C(=O)CSc1nnc(-c2ccncc2)n1C1CC1)c1ccccc1 | -2 | -2 | 4 | -7 | 5
CN(C)CCCn1c2c3ccccc3ccc2c2oc(=O)c3ccccc3c21 | 4 | 2 | 77* | 10 | -142
Cc1ccccc1C(=O)Nc1ccc(C(=O)NNC(=O)CCCOc2ccc(Cl)cc2Cl)cc1 | 1 | 18 | 11 | 28 | -2
Cc1ccc(/C=N/N2CCN(c3ccccn3)CC2)cc1 | -2 | 1 | -1 | -6 | -5
CCOC(=O)NCc1ccc2c(c1)cc(C)n2C | 6 | 4 | -12 | -8 | -28
COc1ccc(C(=O)NCCN(C)C)c2nc3ccccc3cc12 | -3 | 0 | 56* | 0 | -20
O=C(O)C1C2C=CC(C2)C1C(=O)N1CCc2ccccc21 (stereo unspecified) | 3 | 0 | 6 | -5 | -3
Cc1noc(C)c1S(=O)(=O)N(CC(=O)NC1CCC(C)CC1)c1ccc(C(C)C)cc1 (stereo unspecified) | -1 | 0 | 2 | 2 | -5
O=C1c2ccccc2C(=O)N1n1cccc1 | -4 | -1 | 1 | -5 | -4
Cc1cccc(C(=O)N2CCC[C@H]2C(=O)N2CCC[C@H]2C(=O)NCc2ccncc2)c1 | nt | -1 | nt | nt | 5
Cc1ccc(C(=O)NCCNC(=O)COc2ccccc2Cl)cn1 | -1 | 1 | 2 | -1 | 2
CCCCn1c(NC(=O)c2ccc(Br)o2)c(S(=O)(=O)c2ccccc2)c2nc3ccccc3nc21 | -2 | 2 | 33 | -13 | 47*
Cc1ccccc1C(=O)N1CCC[C@H]1C(=O)N1CCC[C@H]1C(=O)NCc1ccccn1 | nt | -2 | nt | nt | -1
CN(C)c1ccc(C=c2c3cc([N+](=O)[O-])ccc3n3c2cc(-c2ccccc2)[n+]3C)cc1 | 9 | 68* | 36 | 4 | 59*
CCOc1ccc2nc3cc(NCc4ccc(OC)cc4)ccc3c(N)c2c1 | 2 | 19 | 26 | -1 | 110*
O=C1c2ccccc2C(=O)C12OC2c1cccc2ccccc12 (stereo unspecified) | 34 | 15 | 58* | -1 | 39*
O=C(NCc1ccccc1)[C@@H]1C[C@H]1[C@@H](NP(=O)(c1ccccc1)c1ccccc1)c1ccccc1 | -2 | 0 | -1 | 5 | 3
CCOc1ccc2oc(C(=O)Nc3cc(C)ccn3)c(C)c2c1 | -1 | 3 | -3 | -2 | -12
CCCCn1c(=O)[nH]c(=O)c2c1nc(-c1ccc(-c3ccccc3)cc1)n2C | 0 | -2 | 28 | -1 | -8
O=C1/C(=C/c2ccco2)SC(=S)N1c1cccnc1 | 79* | 75* | 99* | 87* | 107*
CCC(=O)Nc1ccc(C(=O)COC(=O)c2nc3nccc(C)n3n2)cc1 | 5 | 46 | 109* | 72* | 25
CCOC(=O)Cc1sc(N)nc1C | -3 | -1 | 2 | -8 | 4
